Tests used:
[1] = target: T1, Human immunodeficiency virus type 1 integrase (Human immunodeficiency virus 1, UniProt Q7ZJM1); assay: Inhibitory concentration as 50% inhibition of HIV-1 integrase enzyme at strand transfer stage of DNA integration.
[2] = target: T1, Human immunodeficiency virus type 1 integrase; assay: Inhibition of HIV-1 integrase enzyme at 3`- processing stage of DNA integration
CCRF-CEM [3] = assay: Effective concentration was evaluated on HIV-1 infected CEM cells; type: functional, cell-based; conditions: Homo sapiens
How it was run: (§1)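 CEM T4 lymphocytes, exponentially growing, 5000 cells/well, infected with thawed HIV-1 stock at m.o.i. ~0.1. Compounds dissolved in DMSO, diluted 1:100 in medium, final 1:200. Uninfected drug-treated cells served as toxicity control. Incubation 6 days at 37 °C, 5% CO2. Viability read by XTT formazan absorbance, with microscopic confirmation of protection.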

CCRF-CEM [4] = assay: Tested for HIV-1 replication in CEM cells.; type: functional, cell-based; conditions: Homo sapiens; how it was run: as §1
CCRF-CEM [5] = assay: Effective concentration was evaluated on HIV-1 infected CEM cells. (NR-not reached due to cytotoxicity.); type: functional, cell-based; how it was run: as §1
CCRF-CEM [6] = assay: Effective concentration was evaluated on HIV-1 infected CEM cells.; type: functional, cell-based; conditions: Homo sapiens; how it was run: as §1
[7] = target: T1, Human immunodeficiency virus type 1 integrase; assay: Inhibitory concentration was evaluated as 50% inhibition of HIV-1 integrase enzyme at strand transfer stage of DNA integration in experiment II
How it was run: (§2)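 Purified recombinant HIV-1 integrase (200 nM final) preincubated with inhibitor for 30 min at 30 °C in MOPS/HEPES pH 7.2–7.5 buffer containing 7.5 mM MnCl2 and 10% DMSO. 20 nM 5'-32P-labeled 21-mer duplex oligonucleotide (AE117/AE118) added, then 1 h more. Strand transfer products resolved on denaturing 20% polyacrylamide/urea gels and quantified by phosphorimaging. % inhibition plotted against drug concentration to read IC50.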

[8] = target: T1, Human immunodeficiency virus type 1 integrase; assay: Inhibitory concentration was evaluated as 50% inhibition of HIV-1 integrase enzyme at strand transfer stage of DNA integration in experiment I; how it was run: as §2
[9] = target: T1, Human immunodeficiency virus type 1 integrase; assay: Inhibitory concentration was evaluated as 50% inhibition of HIV-1 integrase enzyme at 3`- processing stage of DNA integration in experiment II
[10] = target: T1, Human immunodeficiency virus type 1 integrase; assay: Inhibitory concentration was evaluated as 50% inhibition of HIV-1 integrase enzyme at 3`- processing stage of DNA integration in experiment I
CCRF-CEM [11] = assay: Effective concentration was evaluated on HIV-1 infected CEM cells.(NR-not reached due to cytotoxicity.); type: functional, cell-based, Homo sapiens; how it was run: as §1

T1 sequence (Q7ZJM1 whole entry): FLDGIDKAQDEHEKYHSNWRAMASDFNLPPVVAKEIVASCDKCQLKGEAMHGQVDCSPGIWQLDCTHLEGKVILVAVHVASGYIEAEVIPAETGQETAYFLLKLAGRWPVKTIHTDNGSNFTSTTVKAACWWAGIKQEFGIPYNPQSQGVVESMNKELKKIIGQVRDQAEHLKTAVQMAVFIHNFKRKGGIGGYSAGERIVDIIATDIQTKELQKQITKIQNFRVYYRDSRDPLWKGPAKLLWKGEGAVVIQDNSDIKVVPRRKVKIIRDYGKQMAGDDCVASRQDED

SMILES | IC50 [1] [µM] | IC50 [2] [µM] | IC50 (CCRF-CEM [4]) [µM] | EC50 (CCRF-CEM [5]) | further results
Nc1ccccc1C(=O)NNC(=O)c1ccccc1N | > 100 | > 100 | > 200 | – | EC50 (CCRF-CEM [3]): > 200 µM
CC1=NN(C(=O)c2ccccc2O)C(=O)/C1=C/c1cccc(O)c1 | 7.4 | 0.9 | – | Not reached | –
COc1ccc(/C=C2/C(=O)N(C(=O)c3ccc(Cl)cc3)N=C2C)cc1OC | > 260 | > 260 | > 35 | – | EC50 (CCRF-CEM [6]): > 35 µM
CC1=NN(C(=O)c2ccc(Cl)cc2)C(=O)/C1=C/c1ccc(O)cc1 | > 293 | > 293 | > 15 | – | EC50 (CCRF-CEM [6]): > 15 µM
CC1=NN(C(=O)c2ccc(Cl)cc2)C(=O)/C1=C/c1ccc(Cl)cc1 | > 280 | > 280 | > 10 | – | EC50 (CCRF-CEM [6]): > 10 µM
O=C(NNC(=O)c1ccc(Br)cc1)c1ccc(Br)cc1 | > 100 | > 100 | – | – | –
CC1=NN(C(=O)c2ccccc2O)C(=O)/C1=C/c1ccccc1O | 2.8 | – | 0.062 | Not reached | –
O=C(NN1C(=O)C(Cl)C1c1ccc([N+](=O)[O-])cc1)c1ccccc1O (stereo not drawn) | – | – | > 10 | Not reached | IC50 [7]: 83 µM; IC50 [8]: 155 µM; IC50 [9]: 168 µM; IC50 [10]: 192 µM
COc1cc(C2C(Cl)C(=O)N2NC(=O)c2ccccc2O)cc(OC)c1OC (stereo not drawn) | 73.7 | – | 4.4 | Not reached | IC50 [9]: 75.7 µM; IC50 [10]: 68.8 µM
O=C(NN1C(=O)C(Cl)C1c1cccc(O)c1)c1ccccc1O (stereo not drawn) | – | – | > 15 | Not reached | IC50 [7]: 99 µM; IC50 [8]: 236 µM; IC50 [9]: 225 µM; IC50 [10]: 180 µM
CC1=NN(C(=O)c2ccc(Cl)cc2)C(=O)/C1=C/c1cccc([N+](=O)[O-])c1 | > 270 | > 270 | > 20 | – | EC50 (CCRF-CEM [3]): > 20 µM
O=C(NNC(=O)c1ccccc1Br)c1ccccc1Br | > 100 | > 100 | – | – | –
O=C(NNC(=O)c1ccccc1F)c1ccccc1F | > 100 | > 100 | – | – | –
CC1=NN(C(=O)c2ccccc2O)C(=O)/C1=C/c1cccc([N+](=O)[O-])c1 | 2.6 | 1.4 | 0.098 | Not reached | –
CC1=NN(C(=O)c2ccc(Cl)cc2)C(=O)/C1=C/c1ccccc1O | > 293 | > 293 | > 21 | – | EC50 (CCRF-CEM [6]): > 21 µM
COc1ccc(/C=C2/C(=O)N(C(=O)c3ccccc3O)N=C2C)cc1OC | – | – | 0.15 | Not reached | –
O=C(NNC(=O)c1ccc2ccccc2c1)c1ccc(Cl)c(Cl)c1 | > 100 | > 100 | – | – | –
CC1=NN(C(=O)c2ccccc2O)C(=O)/C1=C/c1ccco1 | 2 | 2.7 | 0.6 | Not reached | –
COc1ccc(C2C(Cl)C(=O)N2NC(=O)c2ccccc2O)cc1OC (stereo not drawn) | 106 | – | > 50 | Not reached | IC50 [9]: 109 µM; IC50 [10]: 125 µM
COc1cc(C2C(Cl)C(=O)N2NC(=O)c2ccccc2O)ccc1O (stereo not drawn) | 262 | > 275 | > 27.5 | Not reached | –
COc1cc(/C=C2/C(=O)N(C(=O)c3ccccc3O)N=C2C)cc(OC)c1OC | 2 | 2 | 0.24 | Not reached | –
COc1cc(C(=O)NNC(=O)c2ccc(Cl)cc2)cc(OC)c1OC | > 100 | > 100 | – | – | –
CC1=NN(C(=O)c2ccc(Cl)cc2)C(=O)/C1=C/c1cccc(O)c1 | > 293 | > 293 | > 8 | – | EC50 (CCRF-CEM [6]): > 8 µM

SMILES | IC50 [1] [µM] | IC50 [2] [µM] | IC50 (CCRF-CEM [4]) [µM] | EC50 (CCRF-CEM [5]) | further results
O=C(NN1C(=O)C(Cl)C1c1c(O)ccc2ccccc12)c1ccccc1O (stereo not drawn) | 222 | 127 | – | – | –
COc1ccc(C2C(Cl)C(=O)N2NC(=O)c2ccccc2O)cc1 (stereo not drawn) | 167 | 288 | > 144 | – | –
CCOc1ccccc1C(=O)NNC(=O)c1ccccc1OCC | > 100 | > 100 | – | – | –
CC1=NN(C(=O)c2ccccc2O)C(=O)/C1=C/c1ccc(O)cc1 | 0.9 | 0.6 | 0.059 | Not reached | –
CC1=NN(C(=O)c2ccccc2O)C(=O)/C1=C/c1ccc([N+](=O)[O-])cc1 | 0.6 | 0.8 | 0.091 | Not reached | –
O=C(NNC(=O)c1ccccc1O)c1ccccc1O | – | – | 0.1 | – | EC50 (CCRF-CEM [11]): Not reached
O=C(NNC(=O)c1ccc(Cl)cc1Cl)c1ccc2ccccc2c1 | > 100 | > 100 | – | – | –
COc1ccc(/C=C2/C(=O)N(C(=O)c3ccccc3O)N=C2C)cc1 | 0.6 | 0.9 | 0.053 | Not reached | –
COc1cc(C(=O)NNC(=O)c2ccc(Cl)c(Cl)c2)cc(OC)c1OC | > 100 | > 100 | – | – | –
O=C(NNC(=O)c1cccc2ccccc12)c1ccccc1Br | > 100 | > 100 | – | – | –
COc1cc(/C=C2/C(=O)N(C(=O)c3ccccc3O)N=C2C)ccc1O | 0.6 | 0.8 | – | Not reached | –
O=C(NNC(=O)c1ccc(Cl)c(Cl)c1)c1ccc(Cl)c(Cl)c1 | > 100 | > 100 | – | – | –
COc1cc(/C=C2/C(=O)N(C(=O)c3ccc(Cl)cc3)N=C2C)cc(OC)c1OC | > 240 | > 240 | > 17 | – | EC50 (CCRF-CEM [6]): > 17 µM
O=C(NN1C(=O)C(Cl)C1c1cccc(Cl)c1)c1ccccc1O (stereo not drawn) | 125 | – | > 74 | Not reached | IC50 [9]: 202 µM; IC50 [10]: 155 µM
O=C(NNC(=O)c1ccc(Cl)c(Cl)c1)c1ccccc1 | > 100 | > 100 | – | – | –
O=C(NNC(=O)c1ccccc1F)c1ccc2ccccc2c1 | > 100 | > 100 | – | – | –
O=C(NN1C(=O)C(Cl)C1c1ccccc1O)c1ccccc1O (stereo not drawn) | 264 | 300 | 8.2 | Not reached | –
O=C(O)c1ccccc1C(=O)NNC(=O)c1ccccc1C(=O)O | > 100 | > 100 | – | – | –
O=C(NNC(=O)c1cccc2ccccc12)c1ccccc1F | > 100 | > 100 | – | – | –
O=C(NN1C(=O)C(Cl)C1c1ccc(O)cc1)c1ccccc1O (stereo not drawn) | 285 | > 300 | 10.3 | Not reached | –
O=C(NN1C(=O)C(Cl)C1c1ccccc1Cl)c1ccccc1O (stereo not drawn) | 94 | – | > 14.8 | Not reached | IC50 [9]: 248 µM; IC50 [10]: 241 µM
O=C(NNC(=O)c1cccc2ccccc12)c1ccc(Cl)c(Cl)c1 | > 100 | > 100 | – | – | –

Source: ChEMBL document CHEMBL1131060, “Salicylhydrazine-containing inhibitors of HIV-1 integrase: implication for a selective chelation in the integrase active site” (J Med Chem, 1998)
